Results: PubChem BioAssay AID2516 (University of Pittsburgh Molecular Library Screening Center, 2010)
The other results are listed elsewhere or left out. Unmarked numbers belong to inactive results.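 How the source made its calls: active means at least 50% inhibition in the glucose-6-phosphate dehydrogenase coupled counterscreen; inconclusive means no clear call, values can overlap the other calls; inactive means inhibition below 50%.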

What follows are molecules tested on glucose-6-phosphate dehydrogenase [Leuconostoc mesenteroides] (assay: coupling enzyme G6PDH activity blockers – biochemical, DPI cherry-picked compounds, single concentration, counter-screen for TbHK1 inhibitor project, confirmation (AID 2516)). Conditions: purified G6PDH, NADH absorbance, 1 h; at 10 µM; stronger effect = higher value.
In short: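 Test system – purified G6PDH enzyme in a coupled counterscreen format · Quantity – G6PDH enzyme at 0.006 mU/µL final · Also added – 0.2 mM G6P plus 0.6 mM NAD+ · Doses – one dose, 10 µM · Times – 1 h reaction, room temperature · Technique – absorbance after 50 mM EDTA stop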
In the case of `COC(=O)C1CCN(CC(N)=O)CC1`, the inhibition is reported as -9.01%. `CC1(C)CC(=O)C=C(NCCCNC2CCCCC2)C1` gave an inhibition of 2.59%. In the case of `O=C(CN1C(=O)C2C3C=CC(C3)C2C1=O)NCCc1ccccc1Cl` (centres undefined), the inhibition is reported as -2.31%. In the case of `COc1cccc(/C=N/Nc2ncc(C(F)(F)F)cc2Cl)c1O`, the inhibition is reported as -9.42%.
